According to ChEMBL document CHEMBL4831483, “Discovery and optimization of 2-((1H-indol-3-yl)thio)-N-benzyl-acetamides as novel SARS-CoV-2 RdRp inhibitors” (Eur J Med Chem, 2021):

Tests used:
[1] = biological target: T1, Replicase polyprotein 1ab (Severe acute respiratory syndrome coronavirus 2, UniProt P0DTD1); assay: (§1) Inhibition of SARS-CoV-2 RdRp transfected in human HEK293T cells cotransfected with Cov-Gluc by Gaussia luciferase reporter gene method; type: cell-based
Outline: (§2)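 HEK293T cells were co-transfected with CoV-Gluc reporter plus C-terminally flag-tagged codon-optimized nsp12, nsp7 and nsp8 plasmids (1:10:30:30). After 12 h, cells were re-seeded in 96-well plates at 10^4/well and treated with serially diluted compound. Gaussia luciferase activity in supernatants gave dose-response IC50. Triplicate assays, mean ± SD.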

HEK-293T = assay: (§3) Cytotoxicity against human HEK293T cells assessed as reduction in cell viability incubated for 24 hrs by CCK8 assay; type: cell-based; conditions: hek-293t, 24 h
Outline: (§4)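 HEK293T cells in 96-well plates were exposed to compound at 0.78–100 μM for 24 h. CCK-8 reagent was then added for 1 h at 37 °C and OD450 read. Viability was normalised to DMSO-only cells to give CC50. Triplicate assays, mean ± SD.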

[2] = biological target: T1, Replicase polyprotein 1ab; assay: Inhibition of SARS-CoV-2 RdRp transfected in human HEK293T cells cotransfected nsp12 along with nsp14 and nsp10; type: cell-based
Outline: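 HEK293T cell-based Gaussia luciferase RdRp reporter assay. Cells were co-transfected with CoV-Gluc, nsp12, nsp7, nsp8, nsp10 and nsp14 plasmids (1:10:30:30:25:25) so that the nsp14/nsp10 exoribonuclease was present. Gluc activity was measured after compound treatment.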

[3] = biological target: T1, Replicase polyprotein 1ab; assay: Inhibition of SARS-CoV-2 RdRp transfected in human HEK293T cells cotransfected nsp12; type: cell-based; outline: as §2
[4] = biological target: Replicase polyprotein 1ab (Severe acute respiratory syndrome coronavirus 2) (UniProt P0DTD1); assay: as §1; type: cell-based; outline: as §2
[5] = biological target: Replicase polyprotein 1ab (Severe acute respiratory syndrome coronavirus 2) (UniProt P0DTD1); assay: Inhibition of SARS-CoV-2 RdRp transfected in HEK293T cells cotransfected with CoV-Gluc assessed as decrease in plus and minus strand-Gluc RNA levels incubated for 24 hrs by qRT-PCR analysis; type: cell-based; conditions: dose 5-10 µM
Outline: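 HEK293T cells were transfected with CoV-Gluc, nsp12, nsp7 and nsp8 plasmids (1:10:30:30). At 6 h post-transfection, medium was replaced with fresh medium containing compound, and cells were cultured a further 24 h. Total cellular RNA was extracted and CoV-Gluc RNA quantified by real-time qRT-PCR.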

HEK293T = assay: Ratio of IC50 for inhibition of SARS-CoV-2 RdRp transfected in human HEK293T cells cotransfected nsp12 along with nsp14/nsp10 to IC50 for inhibition of SARS-CoV-2 RdRp transfected in human HEK293T cells cotransfected with nsp12; type: cell-based; conditions: Severe acute respiratory syndrome coronavirus 2
[6] = as §3; type: cell-based, HEK-293T; conditions: HEK293T cells; outline: as §4
[7] = Antiviral activity against HCoV-NL63 infected in LLC-MK2 cells assessed as reduction in viral replication treated 1 hr post infection and measured after 120 hrs post infection by MTS cell proliferation colorimetric assay; type: functional, cell-based; conditions: Human coronavirus NL63, LLC-MK2
Outline: (§5)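 HCT-8 cells infected with HCoV-OC43 at MOI 0.1, and LLC-MK2 cells infected with HCoV-NL63 strain Amsterdam I at MOI 0.01. Serial compound dilutions were added 1 h post-infection in 2% FBS. Incubation was 120 h at 33 °C in 5% CO2. MTS reagent was then added for 3 h at 37 °C and absorbance read at 490 nm.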

Human coronavirus OC43 = assay: Antiviral activity against HCoV-OC43 infected in HCT-8 cells assessed as reduction in viral replication treated 1 hr post infection and measured after 120 hrs post infection by MTS cell proliferation colorimetric assay; type: functional, cell-based; outline: as §5

Row | SMILES | IC50 ([1]; read-out: IC50) [µM] | CC50 (HEK-293T) [µM] | also measured
1 | CN(Cc1ccccc1)C(=O)CSc1c[nH]c2cccc(Br)c12 | 4.73 | 25.1 | –
2 | COc1ccccc1CNC(=O)CSc1cn(C)c2ccccc12 | 9.82 | > 100 | –
3 | COc1ccccc1CNC(=O)CSc1c[nH]c2cc(Br)ccc12 | 10 | > 100 | –
4 | Cn1cc(SCC(=O)NCc2ccccc2)c2ccccc21 | 26.9 | 95.5 | –
5 | Cn1cc(SCC(=O)NCc2ccc(C(F)(F)F)cc2)c2ccccc21 | – | > 100 | IC50 ([1]; hek293t): Not Active
6 | CN(Cc1ccccc1)C(=O)CSc1c[nH]c2c(Br)cccc12 | 20.9 | 52.5 | –
7 | C[C@@H](NC(=O)CSc1c[nH]c2ccccc12)c1ccccc1 | 6.68 | > 100 | –
8 | O=C(CSc1c[nH]c2ccccc12)NCc1ccccc1 | 6.81 | > 100 | –
9 | COc1ccccc1CNC(=O)CSc1c[nH]c2ccc(Br)cc12 | 10.7 | > 100 | –
10 | O=C(CSc1c[nH]c2cccc(Br)c12)NCc1ccc(Cl)c(Cl)c1 | 7.21 | > 100 | –
11 | O=C(CSc1c[nH]c2ccccc12)N(Cc1ccccc1)Cc1ccccc1 | – | > 100 | IC50 [2]: 4.01 µM; IC50 [3]: 3.35 µM; inhibition [4]: Dose-Dependent Effect; inhibition [5]: Dose-Dependent Effect; Ratio IC50 (HEK293T): 1.2
12 | CN(Cc1ccccc1)C(=O)CSc1c[nH]c2ccccc12 | – | > 100 | IC50 [2]: 5.37 µM; IC50 [3]: 4.55 µM; inhibition [4]: Dose-Dependent Effect; inhibition [5]: Dose-Dependent Effect; Ratio IC50 (HEK293T): 1.18
13 | CCC(CC)COC(=O)[C@H](C)N[P@](=O)(OC[C@H]1O[C@@](C#N)(c2ccc3c(N)ncnn23)[C@H](O)[C@@H]1O)Oc1ccccc1 | – | – | inhibition [5]: Dose-Dependent Effect; CC50 at 24 h [6]: > 100 µM
14 | O=C(CSc1c[nH]c2ccc(Br)cc12)NCc1ccc(Cl)c(Cl)c1 | 9.77 | > 100 | –
15 | Cn1cc(SCC(=O)NCc2ccc(Cl)c(Cl)c2)c2ccccc21 | 7.5 | > 100 | –
16 | O=C(CSc1c[nH]c2c(Br)cccc12)NCc1ccc(Cl)c(Cl)c1 | 4.55 | > 100 | –
17 | CN(C)CCOc1ccc(CNC(=O)CSc2cn(C)c3ccccc23)cc1 | 8.91 | > 100 | –
18 | COc1ccccc1CNC(=O)CSc1c[nH]c2c(Br)cccc12 | 7.08 | 72.4 | –
19 | O=C(CSc1c[nH]c2c(Br)cccc12)N(Cc1ccccc1)Cc1ccccc1 | 7.08 | > 100 | –
20 | COc1ccccc1CNC(=O)CSc1c[nH]c2cccc(Br)c12 | 8.71 | > 100 | –
21 | CCOc1ccccc1CN(OC)C(=O)CSc1c[nH]c2cccc(Br)c12 | – | > 100 | IC50 [2]: 1.89 µM; IC50 [3]: 1.11 µM; inhibition [4]: Dose-Dependent Effect; IC50 [7]: > 50 µM; inhibition [5]: Dose-Dependent Effect; Ratio IC50 (HEK293T): 1.7; Activity (Human coronavirus OC43): Dose-Dependent Effect
22 | COc1ccccc1CNC(=O)CSc1c[nH]c2c(-c3ccccc3)cccc12 | – | 95.5 | IC50 [2]: 2.18 µM; IC50 [3]: 1.65 µM; inhibition [4]: Dose-Dependent Effect; inhibition [5]: Dose-Dependent Effect; Ratio IC50 (HEK293T): 1.32
23 | O=C(CSc1c[nH]c2cccc(Br)c12)N(Cc1ccccc1)Cc1ccccc1 | – | 25.7 | IC50 [2]: 3.85 µM; IC50 [3]: 3.76 µM; inhibition [4]: Dose-Dependent Effect; inhibition [5]: Dose-Dependent Effect; Ratio IC50 (HEK293T): 1.02
24 | COc1ccccc1CN(C)C(=O)CSc1c[nH]c2ccccc12 | 7.64 | > 100 | –
25 | Cn1cc(SCC(=O)N(Cc2ccccc2)Cc2ccccc2)c2ccccc21 | 12.3 | 91.2 | –
26 | CN(C)CCOc1ccc(CNC(=O)CSc2c[nH]c3ccccc23)cc1 | 9.08 | > 100 | –
27 | O=C(CSc1c[nH]c2cc(Br)ccc12)NCc1ccc(Cl)c(Cl)c1 | 8.71 | 67.6 | –
28 | O=C(CSc1c[nH]c2ccccc12)NCc1ccc(C(F)(F)F)cc1 | 7.94 | > 100 | –
